Measured values taken from ChEMBL document CHEMBL4431370, “Novel tricyclic poly (ADP-ribose) polymerase-1/2 inhibitors with potent anticancer chemopotentiating activity: Design, synthesis and biological evaluation” (Bioorg Med Chem, 2016).

What was measured:
[1] = molecular target: T1, Poly [ADP-ribose] polymerase 1 (Homo sapiens, UniProt P09874); conditions: A549
[2] = molecular target: T1, Poly [ADP-ribose] polymerase 1; conditions: MDA-MB-468
[3] = test system: SW-620; test: Growth inhibition of human SW620 cells at 100 uM after 72 hrs by SRB assay; assay type: functional; conditions: for inhibition of growth at 100 µM: Homo sapiens, SW-620, 72 h, read-out: GI
How it was run: (§1)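 SRB read-out on adherent cells seeded in 96-well plates. Single-agent exposure at 100 μM for 72 h. Cells fixed in trichloroacetic acid for 1 h at 4 °C, stained with 0.4% (w/v) SRB for 20 min at room temperature, washed with 1% acetic acid. Bound dye solubilized in 10 mM Tris, absorbance read at 540 nm. Percent proliferation inhibition reported; means of two independent experiments.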

[4] = molecular target: T1, Poly [ADP-ribose] polymerase 1
[5] = test system: MDA-MB-468; test: Growth inhibition of human MDA-MB-468 cells at 100 uM after 72 hrs by SRB assay; assay type: functional; conditions: for inhibition of growth at 100 µM: Homo sapiens, MDA-MB-468, 72 h, read-out: GI
How it was run: as §1

[6] = test system: MDA-MB-468; test: Growth inhibition of human MDA-MB-468 cells after 72 hrs by SRB assay; assay type: functional, cell-based
[7] = test system: SW-620; test: Growth inhibition of human SW620 cells after 72 hrs by SRB assay; assay type: functional, cell-based
[8] = molecular target: T1, Poly [ADP-ribose] polymerase 1; test: Inhibition of PARP-1 (unknown origin) after 1 hr in presence of NAD+/biotinylated NAD+/slDNA by ELISA
[9] = molecular target: Poly [ADP-ribose] polymerase 2 (Homo sapiens, UniProt Q9UGN5); test: Inhibition of PARP-2 (unknown origin) after 1 hr in presence of NAD+/biotinylated NAD+/slDNA by ELISA
Sequence of Poly [ADP-ribose] polymerase 2 (Q9UGN5 whole entry): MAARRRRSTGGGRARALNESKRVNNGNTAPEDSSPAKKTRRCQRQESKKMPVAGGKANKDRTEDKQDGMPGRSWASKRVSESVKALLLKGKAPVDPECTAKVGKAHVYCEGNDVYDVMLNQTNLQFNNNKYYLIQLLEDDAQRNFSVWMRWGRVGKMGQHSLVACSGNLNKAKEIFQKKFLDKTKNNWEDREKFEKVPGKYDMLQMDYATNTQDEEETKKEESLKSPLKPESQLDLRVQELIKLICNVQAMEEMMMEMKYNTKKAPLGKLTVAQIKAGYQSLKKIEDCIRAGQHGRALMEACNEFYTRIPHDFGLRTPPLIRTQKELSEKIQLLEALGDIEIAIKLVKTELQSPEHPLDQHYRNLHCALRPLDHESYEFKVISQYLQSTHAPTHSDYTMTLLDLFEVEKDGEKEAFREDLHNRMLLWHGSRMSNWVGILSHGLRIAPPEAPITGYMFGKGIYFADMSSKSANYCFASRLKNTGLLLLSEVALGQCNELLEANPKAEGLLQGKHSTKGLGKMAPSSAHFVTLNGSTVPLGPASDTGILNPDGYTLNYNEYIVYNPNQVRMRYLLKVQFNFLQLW

[10] = molecular target: T1, Poly [ADP-ribose] polymerase 1; test: Inhibition of PARP-1 (unknown origin) at 100 nM after 1 hr in presence of NAD+/biotinylated NAD+/slDNA by ELISA
How it was run: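 Histone-coated wells (20 μg/mL in PBS pH 7.4, 4 °C overnight). Reaction buffer 50 mM Tris, 2 mM MgCl2, pH 8.0, with 100 μM NAD+, 25 μM biotinylated NAD+ and 200 nM slDNA. Started with PARP-1 (50 ng/well), 1 h at 30 °C. Detection by streptavidin-HRP for 30 min at 30 °C, then H2O2/luminol in citrate buffer pH 5.4, luminescence read. Inhibition % = (control−treated)/control ×100.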

T1 sequence (P09874 whole entry): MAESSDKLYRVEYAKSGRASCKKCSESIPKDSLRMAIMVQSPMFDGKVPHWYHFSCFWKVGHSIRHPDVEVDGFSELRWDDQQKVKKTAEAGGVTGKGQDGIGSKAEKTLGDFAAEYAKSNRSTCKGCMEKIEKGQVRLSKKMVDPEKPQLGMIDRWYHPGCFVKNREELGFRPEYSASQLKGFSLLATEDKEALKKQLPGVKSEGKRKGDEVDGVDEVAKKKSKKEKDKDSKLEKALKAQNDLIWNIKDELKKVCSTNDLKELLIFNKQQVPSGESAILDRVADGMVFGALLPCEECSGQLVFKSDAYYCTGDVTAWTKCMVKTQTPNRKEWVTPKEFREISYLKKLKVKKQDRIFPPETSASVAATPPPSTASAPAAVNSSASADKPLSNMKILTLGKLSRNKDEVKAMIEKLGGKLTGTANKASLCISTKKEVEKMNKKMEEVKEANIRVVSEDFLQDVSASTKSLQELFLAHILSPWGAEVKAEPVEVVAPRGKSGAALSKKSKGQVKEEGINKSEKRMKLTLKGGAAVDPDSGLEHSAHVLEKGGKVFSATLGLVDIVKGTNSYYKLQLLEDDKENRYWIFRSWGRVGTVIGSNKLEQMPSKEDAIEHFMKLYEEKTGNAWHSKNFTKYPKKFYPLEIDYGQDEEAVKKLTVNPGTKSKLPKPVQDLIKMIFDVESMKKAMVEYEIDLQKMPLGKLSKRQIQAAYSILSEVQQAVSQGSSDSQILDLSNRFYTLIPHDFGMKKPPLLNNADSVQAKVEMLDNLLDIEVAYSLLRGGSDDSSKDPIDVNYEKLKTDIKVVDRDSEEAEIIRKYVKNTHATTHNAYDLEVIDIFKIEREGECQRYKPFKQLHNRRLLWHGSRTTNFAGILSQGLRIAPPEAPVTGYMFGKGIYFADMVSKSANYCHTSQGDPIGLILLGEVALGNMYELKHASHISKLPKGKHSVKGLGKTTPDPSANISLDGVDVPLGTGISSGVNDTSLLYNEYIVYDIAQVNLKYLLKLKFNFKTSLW

Structure (SMILES) | inhibition of growth at 100 µM [3] [%] | IC50 [8] [nM] | inhibition of growth at 100 µM [5] [%] | also measured
C[C@]1(c2nc3c(C(N)=O)cccc3[nH]2)CCCN1 [VELIPARIB] | – | – | – | PF50 [1]: 1.5; PF50 [2]: 1.2; growth inhibition (GI) [3]: 95%; PF50 [4]: 3.1; growth inhibition (GI) [5]: 69%; EC50 ([6]; mda-mb-468): 43000 nM; EC50 ([7]; sw-620): 27100 nM
CCNCc1ccc(-c2nc3cncc4c3n2CCNC4=O)cc1 | 94 | 11 | 82 | EC50 ([6]; Homo sapiens, MDA-MB-468, 72 h): 4600 nM; EC50 ([7]; Homo sapiens, SW-620, 72 h): 23600 nM; IC50 [9]: 9.9 nM
CCCCN1CCC(c2nc3cncc4c3n2CCNC4=O)CC1 | 67 | 21 | 47 | EC50 ([7]; Homo sapiens, SW-620, 72 h): 95000 nM
O=C1NCCn2c(-c3ccc(N4CCNCC4)cc3)nc3cncc1c32 | 15 | 20 | 57 | EC50 ([6]; Homo sapiens, MDA-MB-468, 72 h): 94000 nM; IC50 [9]: 5.5 nM
O=C1NCCn2c(C3CCN(C(=O)c4cccc(Cl)c4)CC3)nc3cncc1c32 | – | – | – | inhibition [10]: < 10%
O=C1NCCn2c(C3CCN(C(=O)C4CC4)CC3)nc3cncc1c32 | – | – | – | inhibition [10]: < 10%
CNCc1ccc(-c2nc3cncc4c3n2CCNC4=O)cc1 | 80 | 13 | 71 | EC50 ([6]; Homo sapiens, MDA-MB-468, 72 h): 81400 nM; EC50 ([7]; Homo sapiens, SW-620, 72 h): 89000 nM; IC50 [9]: 7.2 nM
O=C1NCCn2c(C3CCN(C(=O)c4ccc(Cl)cc4)CC3)nc3cncc1c32 | – | – | – | inhibition [10]: < 10%
CC(C)NCc1ccc(-c2nc3cncc4c3n2CCNC4=O)cc1 | – | 58 | – | –
CN(C)Cc1ccc(-c2nc3cncc4c3n2CCNC4=O)cc1 | – | 28 | – | –
CC(C)(C)NCc1ccc(-c2nc3cncc4c3n2CCNC4=O)cc1 | – | 75 | – | –
O=C1NCCn2c(C3CCN(C(=O)c4ccccc4)CC3)nc3cncc1c32 | – | – | – | inhibition [10]: < 10%
O=C1NCCn2c(C3CCN(Cc4ccccc4)CC3)nc3cncc1c32 | – | 103 | – | –
O=C1NCCn2c(C3CCN(C(=O)c4ccccc4Cl)CC3)nc3cncc1c32 | – | – | – | inhibition [10]: < 10%
CC(C)N1CCC(c2nc3cncc4c3n2CCNC4=O)CC1 | – | 92 | – | –
O=C1NCCn2c(-c3ccc(CN4CCCCC4)cc3)nc3cncc1c32 | – | 29 | – | –
CN1CCN(c2ccc(-c3nc4cncc5c4n3CCNC5=O)cc2)CC1 | – | 139 | – | –
CC(=O)N1CCC(c2nc3cncc4c3n2CCNC4=O)CC1 | – | – | – | inhibition [10]: < 10%
CC(C)CN1CCC(c2nc3cncc4c3n2CCNC4=O)CC1 | 77 | 28 | 53 | EC50 ([6]; Homo sapiens, MDA-MB-468, 72 h): 18900 nM; EC50 ([7]; Homo sapiens, SW-620, 72 h): 52600 nM; IC50 [9]: 7.7 nM
O=C1NCCn2c(-c3ccccc3)nc3cncc1c32 | – | 110 | – | –
O=C1NCCn2c(-c3ccc(CN4CCCC4)cc3)nc3cncc1c32 | – | 20 | – | –
CCCN1CCC(c2nc3cncc4c3n2CCNC4=O)CC1 | 41 | 19 | 30 | –
O=C1NCCn2c(C3CCNCC3)nc3cncc1c32 | 25 | 54 | 32 | –
